Data on 5 compounds can be found in ChEMBL document CHEMBL1126638, “Intracellular delivery of bioactive AZT nucleotides by aryl phosphate derivatives of AZT” (J Med Chem, 1993).

The test system of the first test is CCRF-CEM. Briefly: Antiviral activity in HIV-2 infected CEM cells which are deficient in Thymidine Kinase. The class given is functional, cell-based. Particulars: Homo sapiens. The essentials:
(§1)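 Cells at 5 × 10^5/mL infected with HIV-1 (III_B, stocks from infected MT-4 supernatants) or HIV-2 (ROD) at 100 CCID50 per mL, then mixed with compound dilutions. Giant cell formation recorded microscopically at day 4 (CEM). Viable MT-4 cells counted by trypan blue at day 5. EC50 is the concentration giving 50% protection against viral cytopathicity. Mean of two to four independent experiments.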
As usually defined, the EC50 is the concentration giving half of the maximal effect. A high value points to weaker potency. For the compound `CCCc1ccc(OP(=O)(NC(C)C(=O)OC)OCC2OC(n3cc(C)c(=O)[nH]c3=O)CC2N=[N+]=[N-])cc1` (centres undefined), the midpoint of the response, the EC50, lay at 3000 nM.

On to `COC(=O)C(C)NP(=O)(OCC1OC(n2cc(C)c(=O)[nH]c2=O)CC1N=[N+]=[N-])Oc1ccc(C)cc1` (centres undefined), for which the EC50 was found to be 7000 nM.

For `COC(=O)C(C)NP(=O)(OCC1OC(n2cc(C)c(=O)[nH]c2=O)CC1N=[N+]=[N-])Oc1ccc(F)cc1` (centres undefined), the EC50 was found to be 3000 nM. This EC50 lies about 2.3-fold lower than the previous one.

Compound `Cc1cn([C@H]2C[C@H](N=[N+]=[N-])[C@@H](CO)O2)c(=O)[nH]c1=O` [ZIDOVUDINE] came in with an EC50 of more than 100000 nM.

Regarding `COC(=O)CNP(=O)(OCC1OC(n2cc(C)c(=O)[nH]c2=O)CC1N=[N+]=[N-])Oc1ccccc1` (centres undefined), the EC50 was more than 100000 nM.

For a further test, the system named is CCRF-CEM. The test is described as follows: Anti HIV-1 activity in human lymphocyte CEM/0 cell line. It is filed as functional, cell-based.
Conditions: not given
The method, boiled down:
as §1
`CCCc1ccc(OP(=O)(NC(C)C(=O)OC)OCC2OC(n3cc(C)c(=O)[nH]c3=O)CC2N=[N+]=[N-])cc1` (centres undefined) registered an EC50 of 41 nM. This counts as double-digit nanomolar.

The compound `COC(=O)C(C)NP(=O)(OCC1OC(n2cc(C)c(=O)[nH]c2=O)CC1N=[N+]=[N-])Oc1ccc(C)cc1` (centres undefined) displayed an EC50 of 65 nM.

Take `COC(=O)C(C)NP(=O)(OCC1OC(n2cc(C)c(=O)[nH]c2=O)CC1N=[N+]=[N-])Oc1ccc(F)cc1` (centres undefined): the EC50 stood at 48 nM.

As for `Cc1cn([C@H]2C[C@H](N=[N+]=[N-])[C@@H](CO)O2)c(=O)[nH]c1=O` [ZIDOVUDINE], the midpoint of the response, the EC50, lay at 3 nM.

In the case of `COC(=O)CNP(=O)(OCC1OC(n2cc(C)c(=O)[nH]c2=O)CC1N=[N+]=[N-])Oc1ccccc1` (centres undefined), a half-maximal effect (EC50) was put at 97 nM.

The subject of the next test is CCRF-CEM. Briefly: Anti HIV-2 activity in human lymphocyte CEM/0 cell line. It is filed as functional, cell-based.
Conditions: not given
The method, boiled down: as §1
In the case of `CCCc1ccc(OP(=O)(NC(C)C(=O)OC)OCC2OC(n3cc(C)c(=O)[nH]c3=O)CC2N=[N+]=[N-])cc1` (centres undefined), the EC50 was found to be 51 nM. In other words, the double-digit nanomolar range.

The compound `COC(=O)C(C)NP(=O)(OCC1OC(n2cc(C)c(=O)[nH]c2=O)CC1N=[N+]=[N-])Oc1ccc(C)cc1` (centres undefined) gave an EC50 of 56 nM.

For `COC(=O)C(C)NP(=O)(OCC1OC(n2cc(C)c(=O)[nH]c2=O)CC1N=[N+]=[N-])Oc1ccc(F)cc1` (centres undefined), the EC50 was found to be 65 nM.

In turn, `Cc1cn([C@H]2C[C@H](N=[N+]=[N-])[C@@H](CO)O2)c(=O)[nH]c1=O` [ZIDOVUDINE] registered a concentration for a half-maximal effect (EC50) of 4 nM. This EC50 lies about 16-fold lower than the previous one.

`COC(=O)CNP(=O)(OCC1OC(n2cc(C)c(=O)[nH]c2=O)CC1N=[N+]=[N-])Oc1ccccc1` (centres undefined) showed an EC50 of 230 nM.

The subject of a further test is CCRF-CEM. The test is described as follows: cytotoxic activity in CEM/0 cell line. It is filed as functional. Particulars: Homo sapiens. The essentials:
(§2)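 Mock-infected MT-4 or CEM cell cultures incubated with compound dilutions in the same format as the antiviral assay. CC50 is the concentration reducing viable cell number (MT-4, trypan blue, day 5) […] by 50%. Mean of two to four independent experiments.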
For orientation: CC50 means the concentration at which the toxic effect on the cells reaches its halfway point. A low value points to harm at low concentration. As to `CCCc1ccc(OP(=O)(NC(C)C(=O)OC)OCC2OC(n3cc(C)c(=O)[nH]c3=O)CC2N=[N+]=[N-])cc1` (centres undefined), the 50% cytotoxic concentration (CC50) was 32700 nM. In other words, the double-digit micromolar range.

For `COC(=O)C(C)NP(=O)(OCC1OC(n2cc(C)c(=O)[nH]c2=O)CC1N=[N+]=[N-])Oc1ccc(C)cc1` (centres undefined), the midpoint of cytotoxicity, the CC50, lay at 43000 nM.

`COC(=O)C(C)NP(=O)(OCC1OC(n2cc(C)c(=O)[nH]c2=O)CC1N=[N+]=[N-])Oc1ccc(F)cc1` (centres undefined) registered a 50% cytotoxic concentration (CC50) of 128000 nM.

The compound `Cc1cn([C@H]2C[C@H](N=[N+]=[N-])[C@@H](CO)O2)c(=O)[nH]c1=O` [ZIDOVUDINE] returned a CC50 of more than 500000 nM.

Turning to `COC(=O)CNP(=O)(OCC1OC(n2cc(C)c(=O)[nH]c2=O)CC1N=[N+]=[N-])Oc1ccccc1` (centres undefined), the CC50 was more than 500000 nM.

For another test, the system named is MT4. The test is described as follows: Anti HIV-2 activity in human lymphocyte MT-4 cell line. The class given is functional, cell-based.
Conditions: not given
The method, boiled down: as §1
`CCCc1ccc(OP(=O)(NC(C)C(=O)OC)OCC2OC(n3cc(C)c(=O)[nH]c3=O)CC2N=[N+]=[N-])cc1` (centres undefined) returned an EC50 of 45 nM. In other words, the double-digit nanomolar range.

In turn, `COC(=O)C(C)NP(=O)(OCC1OC(n2cc(C)c(=O)[nH]c2=O)CC1N=[N+]=[N-])Oc1ccc(C)cc1` (centres undefined) came in with an EC50 of 53 nM.

The compound `COC(=O)C(C)NP(=O)(OCC1OC(n2cc(C)c(=O)[nH]c2=O)CC1N=[N+]=[N-])Oc1ccc(F)cc1` (centres undefined) gave an EC50 of 54 nM.

In turn, `COC(=O)CNP(=O)(OCC1OC(n2cc(C)c(=O)[nH]c2=O)CC1N=[N+]=[N-])Oc1ccccc1` (centres undefined) yielded an EC50 of 200 nM.

The next test deals with MT4. The test is described as follows: cytotoxic activity in MT-4 cell line. Particulars: Homo sapiens. The class given is functional. The essentials:
as §2
The compound `CCCc1ccc(OP(=O)(NC(C)C(=O)OC)OCC2OC(n3cc(C)c(=O)[nH]c3=O)CC2N=[N+]=[N-])cc1` (centres undefined) displayed a CC50 of 28000 nM.

For the compound `COC(=O)C(C)NP(=O)(OCC1OC(n2cc(C)c(=O)[nH]c2=O)CC1N=[N+]=[N-])Oc1ccc(C)cc1` (centres undefined), the cytotoxic concentration (CC50) amounted to 27000 nM.

`COC(=O)C(C)NP(=O)(OCC1OC(n2cc(C)c(=O)[nH]c2=O)CC1N=[N+]=[N-])Oc1ccc(F)cc1` (centres undefined) had a cytotoxic concentration (CC50) of 206000 nM. Compared with the last compound, the CC50 is about 7.6-fold higher.

`Cc1cn([C@H]2C[C@H](N=[N+]=[N-])[C@@H](CO)O2)c(=O)[nH]c1=O` [ZIDOVUDINE] gave a CC50 of 6000 nM.

For the compound `COC(=O)CNP(=O)(OCC1OC(n2cc(C)c(=O)[nH]c2=O)CC1N=[N+]=[N-])Oc1ccccc1` (centres undefined), the CC50 is more than 500000 nM.

The test system of another test is MT4. The test is described as follows: Anti HIV-1 activity in human lymphocyte MT-4 cell line.
Conditions: not given
The class given is functional, cell-based. The essentials: as §1
In turn, `CCCc1ccc(OP(=O)(NC(C)C(=O)OC)OCC2OC(n3cc(C)c(=O)[nH]c3=O)CC2N=[N+]=[N-])cc1` (centres undefined) came in with an EC50 of 43 nM.

With `COC(=O)C(C)NP(=O)(OCC1OC(n2cc(C)c(=O)[nH]c2=O)CC1N=[N+]=[N-])Oc1ccc(C)cc1` (centres undefined), the EC50 stood at 51 nM.

`COC(=O)C(C)NP(=O)(OCC1OC(n2cc(C)c(=O)[nH]c2=O)CC1N=[N+]=[N-])Oc1ccc(F)cc1` (centres undefined) displayed an EC50 of 41 nM. The EC50 values of the last two compounds are within 1.5-fold of each other.

Regarding `Cc1cn([C@H]2C[C@H](N=[N+]=[N-])[C@@H](CO)O2)c(=O)[nH]c1=O` [ZIDOVUDINE], the EC50 worked out at 2 nM.

The compound `COC(=O)CNP(=O)(OCC1OC(n2cc(C)c(=O)[nH]c2=O)CC1N=[N+]=[N-])Oc1ccccc1` (centres undefined) came in with an EC50 of 160 nM.

Tested on in the next test: not listed separately
The test is described as follows: EC50 of HIV-2 in CEM/TK versus EC50 of HIV-2 in CEM/0.
Conditions: not given
It is filed as functional. The essentials:
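Ratio of the HIV-2 EC50 in thymidine kinase-deficient CEM/TK⁻ cells to the HIV-2 EC50 in CEM/O cells. Both values come from the cytopathicity-protection assay.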
Regarding `CCCc1ccc(OP(=O)(NC(C)C(=O)OC)OCC2OC(n3cc(C)c(=O)[nH]c3=O)CC2N=[N+]=[N-])cc1` (centres undefined), the Ratio came to 59.

On to `COC(=O)C(C)NP(=O)(OCC1OC(n2cc(C)c(=O)[nH]c2=O)CC1N=[N+]=[N-])Oc1ccc(C)cc1` (centres undefined), for which the Ratio stood at 125.

Consider `COC(=O)C(C)NP(=O)(OCC1OC(n2cc(C)c(=O)[nH]c2=O)CC1N=[N+]=[N-])Oc1ccc(F)cc1` (centres undefined), for which the Ratio worked out at 46.

In the case of `Cc1cn([C@H]2C[C@H](N=[N+]=[N-])[C@@H](CO)O2)c(=O)[nH]c1=O` [ZIDOVUDINE], the Ratio is more than 28600.

As for `COC(=O)CNP(=O)(OCC1OC(n2cc(C)c(=O)[nH]c2=O)CC1N=[N+]=[N-])Oc1ccccc1` (centres undefined), the Ratio is more than 435.

Tested on in another test: not listed separately
The test is described as follows: Selective index is the ratio of cytotoxic concentration to effective concentration against MT-4 cell line.
Conditions: not given
The class given is functional, MT4. The method, boiled down:
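Selectivity index for HIV-2 in MT-4 cells is the CC50 (mock-infected cultures, trypan blue viable count at day 5) divided by the EC50 (protection of infected cultures from HIV-2 cytopathicity).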
Turning to `CCCc1ccc(OP(=O)(NC(C)C(=O)OC)OCC2OC(n3cc(C)c(=O)[nH]c3=O)CC2N=[N+]=[N-])cc1` (centres undefined), the Selectivity index was found to be 631.

`COC(=O)C(C)NP(=O)(OCC1OC(n2cc(C)c(=O)[nH]c2=O)CC1N=[N+]=[N-])Oc1ccc(C)cc1` (centres undefined): the Selectivity index was 509.

For the compound `COC(=O)C(C)NP(=O)(OCC1OC(n2cc(C)c(=O)[nH]c2=O)CC1N=[N+]=[N-])Oc1ccc(F)cc1` (centres undefined), the Selectivity index is 3815.

On to `Cc1cn([C@H]2C[C@H](N=[N+]=[N-])[C@@H](CO)O2)c(=O)[nH]c1=O` [ZIDOVUDINE], for which the Selectivity index stood at 2000.

With `COC(=O)CNP(=O)(OCC1OC(n2cc(C)c(=O)[nH]c2=O)CC1N=[N+]=[N-])Oc1ccccc1` (centres undefined), the Selectivity index is more than 2500.
